Source: ChEMBL document CHEMBL1275351, “Novel spirotetracyclic zwitterionic dual H(1)/5-HT(2A) receptor antagonists for the treatment of sleep disorders” (J Med Chem, 2010)

Legend:
[1] = molecular target: Histamine H1 receptor (Homo sapiens, UniProt P35367); experiment: Antagonist activity against human histamine H1 receptor expressed in CHO cells by FLIPR assay; type: functional, cell-based
[2] = molecular target: 5-hydroxytryptamine receptor 2A (Homo sapiens, UniProt P28223); experiment: Antagonist activity at human 5HT2A receptor expressed in HEK cells assessed as inhibition of intracellular calcium accumulation by aequorin assay; type: functional, cell-based, HEK293
Chain of 5-hydroxytryptamine receptor 2A (Homo sapiens, UniProt P28223) (P28223 whole entry): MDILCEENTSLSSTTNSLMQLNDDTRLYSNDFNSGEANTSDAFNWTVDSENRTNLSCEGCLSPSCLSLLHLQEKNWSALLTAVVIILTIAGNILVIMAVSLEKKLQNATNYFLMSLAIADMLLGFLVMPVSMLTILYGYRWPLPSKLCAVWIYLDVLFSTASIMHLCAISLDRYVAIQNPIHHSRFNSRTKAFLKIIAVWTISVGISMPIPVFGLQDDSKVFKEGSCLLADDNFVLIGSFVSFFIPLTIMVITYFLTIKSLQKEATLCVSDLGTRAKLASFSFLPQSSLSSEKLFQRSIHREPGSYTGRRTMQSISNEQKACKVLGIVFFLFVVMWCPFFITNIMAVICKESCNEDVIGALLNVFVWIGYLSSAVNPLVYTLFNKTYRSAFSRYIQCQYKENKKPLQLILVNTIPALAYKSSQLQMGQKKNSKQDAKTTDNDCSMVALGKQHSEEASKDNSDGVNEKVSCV

[3] = molecular target: 5-hydroxytryptamine receptor 2B (Homo sapiens, UniProt P41595); experiment: Antagonist activity at human 5HT2B receptor expressed in human SH-SY5Y cells by FLIPR assay
Chain of 5-hydroxytryptamine receptor 2B (P41595 whole entry): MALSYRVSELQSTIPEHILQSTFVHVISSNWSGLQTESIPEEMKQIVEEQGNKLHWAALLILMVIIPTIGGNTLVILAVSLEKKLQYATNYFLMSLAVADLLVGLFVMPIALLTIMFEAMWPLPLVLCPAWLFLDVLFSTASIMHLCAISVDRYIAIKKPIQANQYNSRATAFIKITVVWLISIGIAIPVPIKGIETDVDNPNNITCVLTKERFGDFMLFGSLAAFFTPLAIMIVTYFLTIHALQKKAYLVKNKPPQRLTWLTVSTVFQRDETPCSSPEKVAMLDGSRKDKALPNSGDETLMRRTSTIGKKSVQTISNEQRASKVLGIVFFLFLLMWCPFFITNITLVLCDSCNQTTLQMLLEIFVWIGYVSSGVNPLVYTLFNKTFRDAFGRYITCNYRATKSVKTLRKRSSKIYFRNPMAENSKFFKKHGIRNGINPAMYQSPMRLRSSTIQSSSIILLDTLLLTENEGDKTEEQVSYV

[4] = molecular target: T1, 5-hydroxytryptamine receptor 2C (Homo sapiens, UniProt P28335); experiment: Antagonist activity at human 5HT2C receptor expressed in human SH-SY5Y cells by FLIPR assay; type: functional, cell-based
T1 sequence (P28335 whole entry): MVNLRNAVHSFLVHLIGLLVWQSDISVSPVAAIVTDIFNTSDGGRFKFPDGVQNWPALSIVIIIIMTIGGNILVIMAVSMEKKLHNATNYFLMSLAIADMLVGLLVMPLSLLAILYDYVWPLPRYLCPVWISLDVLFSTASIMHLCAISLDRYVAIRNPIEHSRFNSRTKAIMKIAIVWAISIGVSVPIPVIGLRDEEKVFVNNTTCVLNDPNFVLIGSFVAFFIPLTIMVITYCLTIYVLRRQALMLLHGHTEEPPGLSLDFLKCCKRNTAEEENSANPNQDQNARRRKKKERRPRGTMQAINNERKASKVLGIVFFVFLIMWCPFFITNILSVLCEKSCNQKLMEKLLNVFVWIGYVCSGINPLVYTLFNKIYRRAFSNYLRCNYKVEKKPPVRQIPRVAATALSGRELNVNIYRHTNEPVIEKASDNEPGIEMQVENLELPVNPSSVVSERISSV

[5] = molecular target: Voltage-gated inwardly rectifying potassium channel KCNH2 (Homo sapiens, UniProt Q12809); experiment: Displacement of [3H]dofetilide from human ERG by scintillation proximity assay
Chain of Voltage-gated inwardly rectifying potassium channel KCNH2 (Q12809 whole entry): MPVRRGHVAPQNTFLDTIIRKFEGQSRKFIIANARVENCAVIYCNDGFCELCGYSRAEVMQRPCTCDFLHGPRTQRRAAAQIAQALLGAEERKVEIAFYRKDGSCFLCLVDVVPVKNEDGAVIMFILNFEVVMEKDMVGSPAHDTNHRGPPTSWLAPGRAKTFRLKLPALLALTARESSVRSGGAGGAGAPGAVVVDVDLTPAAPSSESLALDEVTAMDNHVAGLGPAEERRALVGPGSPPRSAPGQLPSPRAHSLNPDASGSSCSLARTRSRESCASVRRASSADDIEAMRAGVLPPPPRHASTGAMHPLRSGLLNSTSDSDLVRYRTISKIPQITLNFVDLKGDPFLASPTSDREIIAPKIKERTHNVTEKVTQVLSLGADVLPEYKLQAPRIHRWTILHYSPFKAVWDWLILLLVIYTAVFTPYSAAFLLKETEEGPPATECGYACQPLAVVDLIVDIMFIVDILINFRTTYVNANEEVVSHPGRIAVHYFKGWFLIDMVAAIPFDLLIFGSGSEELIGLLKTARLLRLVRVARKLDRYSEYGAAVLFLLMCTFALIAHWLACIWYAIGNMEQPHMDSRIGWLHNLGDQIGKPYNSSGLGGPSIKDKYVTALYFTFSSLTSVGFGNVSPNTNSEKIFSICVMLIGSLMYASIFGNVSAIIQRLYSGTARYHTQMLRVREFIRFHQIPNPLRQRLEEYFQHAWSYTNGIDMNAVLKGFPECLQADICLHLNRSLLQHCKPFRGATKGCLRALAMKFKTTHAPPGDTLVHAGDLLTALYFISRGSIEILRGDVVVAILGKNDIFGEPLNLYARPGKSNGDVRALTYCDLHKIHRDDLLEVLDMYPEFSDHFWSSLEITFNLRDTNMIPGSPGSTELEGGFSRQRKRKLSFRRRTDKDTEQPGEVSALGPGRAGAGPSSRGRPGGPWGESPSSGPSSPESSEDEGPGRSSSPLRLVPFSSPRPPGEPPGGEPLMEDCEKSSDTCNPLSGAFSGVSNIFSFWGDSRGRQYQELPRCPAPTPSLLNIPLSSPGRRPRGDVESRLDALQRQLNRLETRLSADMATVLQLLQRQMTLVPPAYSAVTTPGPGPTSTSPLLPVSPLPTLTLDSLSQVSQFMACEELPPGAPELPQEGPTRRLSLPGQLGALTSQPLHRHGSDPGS

[6] = molecular target: Histamine H1 receptor (Rattus norvegicus, UniProt P31390); experiment: Displacement of [3H]pyrilamine from histamine H1 receptor in Sprague-Dawley rat cortical membrane by liquid scintillation counting
Chain of Histamine H1 receptor (Rattus norvegicus, UniProt P31390) (P31390 whole entry): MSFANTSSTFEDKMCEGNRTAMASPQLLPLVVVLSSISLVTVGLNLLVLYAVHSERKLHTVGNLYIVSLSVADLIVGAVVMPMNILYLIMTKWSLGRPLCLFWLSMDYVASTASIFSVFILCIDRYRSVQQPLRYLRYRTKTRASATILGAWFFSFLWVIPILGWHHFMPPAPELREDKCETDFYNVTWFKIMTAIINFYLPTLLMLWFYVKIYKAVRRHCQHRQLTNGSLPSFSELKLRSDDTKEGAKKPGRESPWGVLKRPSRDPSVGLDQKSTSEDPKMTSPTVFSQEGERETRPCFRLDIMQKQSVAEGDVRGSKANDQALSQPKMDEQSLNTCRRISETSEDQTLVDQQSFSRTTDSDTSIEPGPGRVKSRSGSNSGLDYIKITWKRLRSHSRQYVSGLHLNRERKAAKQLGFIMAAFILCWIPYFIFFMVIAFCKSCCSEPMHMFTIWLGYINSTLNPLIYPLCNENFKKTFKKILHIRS
Method in brief: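 Cerebral cortex membranes from male Sprague-Dawley rats (200-250 g), 150 μg/well. Incubated with 0.6 nM [3H]pyrilamine in 50 mM HEPES, pH 7.4, for 2 h at room temperature. Filtered on PEI-soaked GF/B and counted by scintillation. Nonspecific binding with 10 μM cetirizine. Ki by Cheng-Prusoff; mean of two experiments in duplicate.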

[7] = molecular target: 5-hydroxytryptamine receptor 2A (Rattus norvegicus, UniProt P14842); experiment: Displacement of [3H]ketanserin from 5HT2A receptor in Sprague-Dawley rat cortical membrane by liquid scintillation counting
Chain of 5-hydroxytryptamine receptor 2A (Rattus norvegicus, UniProt P14842) (P14842 whole entry): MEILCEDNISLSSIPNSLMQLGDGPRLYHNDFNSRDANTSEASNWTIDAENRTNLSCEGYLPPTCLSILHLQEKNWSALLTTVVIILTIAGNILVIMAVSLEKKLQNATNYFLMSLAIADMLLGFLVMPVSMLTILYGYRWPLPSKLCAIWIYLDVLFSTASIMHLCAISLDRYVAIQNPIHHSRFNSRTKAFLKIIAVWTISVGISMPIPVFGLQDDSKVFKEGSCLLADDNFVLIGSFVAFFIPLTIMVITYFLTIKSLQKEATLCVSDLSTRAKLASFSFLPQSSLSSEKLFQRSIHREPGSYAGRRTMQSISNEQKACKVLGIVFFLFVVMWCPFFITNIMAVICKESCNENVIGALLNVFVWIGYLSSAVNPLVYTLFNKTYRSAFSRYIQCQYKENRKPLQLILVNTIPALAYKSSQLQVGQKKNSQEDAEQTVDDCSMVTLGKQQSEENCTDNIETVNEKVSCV
Method in brief: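 Cerebral cortex membranes from male Sprague-Dawley rats (200-250 g), 50 μg/well. Incubated with 1 nM [3H]ketanserin in 50 mM Tris-HCl, 10 mM MgCl2, pH 7.4, for 1 h at 37 °C with shaking. Filtered on PEI-soaked GF/B and counted by scintillation. Nonspecific binding with 10 μM mianserin. Ki by Cheng-Prusoff; mean of two experiments in duplicate.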

[8] = molecular target: T2, Cytochrome P450 1A2 (Homo sapiens, UniProt P05177); experiment: Inhibition of human CYP1A2 transfected in bactosome expression system by spectrofluorimetry; type: ADME
T2 sequence (P05177 whole entry): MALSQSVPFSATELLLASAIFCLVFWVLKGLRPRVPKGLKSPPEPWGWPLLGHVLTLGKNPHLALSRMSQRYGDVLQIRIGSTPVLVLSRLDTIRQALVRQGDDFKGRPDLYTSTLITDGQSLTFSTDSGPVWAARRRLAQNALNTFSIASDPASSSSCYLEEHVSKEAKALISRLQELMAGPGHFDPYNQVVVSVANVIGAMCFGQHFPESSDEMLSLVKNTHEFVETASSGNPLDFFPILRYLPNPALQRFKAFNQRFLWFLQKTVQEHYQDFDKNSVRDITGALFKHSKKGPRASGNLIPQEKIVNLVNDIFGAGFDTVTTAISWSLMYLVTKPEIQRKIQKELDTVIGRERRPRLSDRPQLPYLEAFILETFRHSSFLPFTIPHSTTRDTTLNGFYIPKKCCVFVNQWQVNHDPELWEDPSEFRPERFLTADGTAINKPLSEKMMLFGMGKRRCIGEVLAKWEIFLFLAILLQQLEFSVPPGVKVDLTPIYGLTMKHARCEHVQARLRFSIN
Method in brief: (§1)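 Recombinant human CYP Bactosomes (0.1 mg/mL) in 50 mM phosphate buffer, pH 7.4. Compound at 0.1-10 μM was preincubated with fluorogenic substrate for 10 min at 37 °C, and the reaction was started with an NADPH regenerating system. Metabolite fluorescence was followed for 10 min. Substrates: 1A2 ethoxyresorufin 0.5 μM; 2C9 FCA 50 μM; 2C19 BMC 10 μM; 2D6 MMC 10 μM; 3A4 DEF 1 μM or 7-BQ 25 μM. Run in triplicate.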

[9] = molecular target: Cytochrome P450 2C9 (Homo sapiens, UniProt P11712); experiment: Inhibition of human CYP2C9 transfected in bactosome expression system by spectrofluorimetry; type: ADME; method in brief: as §1
Chain of Cytochrome P450 2C9 (P11712 whole entry): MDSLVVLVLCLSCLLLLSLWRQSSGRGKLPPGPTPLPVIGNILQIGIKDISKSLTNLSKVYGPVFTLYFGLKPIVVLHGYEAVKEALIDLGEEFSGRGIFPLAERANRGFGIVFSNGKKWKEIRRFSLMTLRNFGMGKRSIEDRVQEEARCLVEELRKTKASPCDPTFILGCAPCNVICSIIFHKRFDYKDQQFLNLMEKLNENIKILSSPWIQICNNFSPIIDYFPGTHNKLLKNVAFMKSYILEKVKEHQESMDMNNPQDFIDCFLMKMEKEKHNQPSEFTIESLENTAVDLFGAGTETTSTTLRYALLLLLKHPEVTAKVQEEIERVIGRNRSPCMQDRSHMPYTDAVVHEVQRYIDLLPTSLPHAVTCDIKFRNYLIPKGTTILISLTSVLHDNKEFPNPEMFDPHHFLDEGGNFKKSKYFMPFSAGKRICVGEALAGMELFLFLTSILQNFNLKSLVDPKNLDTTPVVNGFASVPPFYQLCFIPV

[10] = molecular target: Cytochrome P450 2C19 (Homo sapiens, UniProt P33261); experiment: Inhibition of human CYP2C19 transfected in bactosome expression system by spectrofluorimetry; type: ADME; method in brief: as §1
Chain of Cytochrome P450 2C19 (P33261 whole entry): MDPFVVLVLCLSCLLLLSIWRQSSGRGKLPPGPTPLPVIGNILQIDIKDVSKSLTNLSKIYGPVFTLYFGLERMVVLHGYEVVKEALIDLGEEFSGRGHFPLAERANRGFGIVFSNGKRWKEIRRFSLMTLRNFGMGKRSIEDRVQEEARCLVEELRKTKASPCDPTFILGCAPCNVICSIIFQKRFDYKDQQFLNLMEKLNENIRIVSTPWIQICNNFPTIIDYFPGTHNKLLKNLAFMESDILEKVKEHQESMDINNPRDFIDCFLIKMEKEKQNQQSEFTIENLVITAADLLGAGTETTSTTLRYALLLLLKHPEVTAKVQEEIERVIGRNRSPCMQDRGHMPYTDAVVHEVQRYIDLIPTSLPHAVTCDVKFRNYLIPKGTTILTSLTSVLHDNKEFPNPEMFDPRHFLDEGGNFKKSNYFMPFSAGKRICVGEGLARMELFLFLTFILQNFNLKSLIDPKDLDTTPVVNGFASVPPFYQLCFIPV

[11] = molecular target: Cytochrome P450 2D6 (Homo sapiens, UniProt P10635); experiment: Inhibition of human CYP2D6 transfected in bactosome expression system by spectrofluorimetry; type: ADME; method in brief: as §1
[12] = molecular target: Cytochrome P450 3A4 (Homo sapiens, UniProt P08684); experiment: Inhibition of human CYP3A4 transfected in bactosome expression system by spectrofluorimetry; type: ADME; method in brief: as §1
[13] = Fraction unbound in rat brain; type: ADME, tissue-based
[14] = Fraction unbound in rat blood; type: ADME, tissue-based
[15] = Blood clearance in Sprague-Dawley rat at 1 mg/kg, iv and 3 mg/kg, po; type: ADME, organism-based; conditions: whole blood
Method in brief: (§2)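 Male Sprague-Dawley rats, cassette dosing. Compounds were given as an iv bolus and as an oral suspension. Blood samples were taken at intervals up to 24 h, processed by protein precipitation and analysed by HPLC-MS/MS.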

[16] = Volume of distribution at steady state in Sprague-Dawley rat at 1 mg/kg, iv and 3 mg/kg, po; type: ADME, organism-based; conditions: in vivo, read-out: Vdss; method in brief: as §2
[17] = Half life in Sprague-Dawley rat at 1 mg/kg, iv and 3 mg/kg, po; type: ADME, organism-based; conditions: in vivo; method in brief: as §2
[18] = Oral bioavailability in Sprague-Dawley rat at 3 mg/kg; type: ADME, organism-based; conditions: in vivo; method in brief: as §2
[19] = Ratio of drug level in brain to blood in Sprague-Dawley rat at 1 mg/kg, iv and 3 mg/kg, po; type: ADME, organism-based; conditions: read-out: BBR
Method in brief: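 Male Sprague-Dawley rats, cassette dosing, iv bolus or oral suspension. Blood and brain levels were measured by protein precipitation and HPLC-MS/MS. Brain:blood ratio was taken from AUC0-8h after oral dosing, or at 1 h after iv dosing for one compound.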

Chain of Histamine H1 receptor (Homo sapiens, UniProt P35367) (P35367 whole entry): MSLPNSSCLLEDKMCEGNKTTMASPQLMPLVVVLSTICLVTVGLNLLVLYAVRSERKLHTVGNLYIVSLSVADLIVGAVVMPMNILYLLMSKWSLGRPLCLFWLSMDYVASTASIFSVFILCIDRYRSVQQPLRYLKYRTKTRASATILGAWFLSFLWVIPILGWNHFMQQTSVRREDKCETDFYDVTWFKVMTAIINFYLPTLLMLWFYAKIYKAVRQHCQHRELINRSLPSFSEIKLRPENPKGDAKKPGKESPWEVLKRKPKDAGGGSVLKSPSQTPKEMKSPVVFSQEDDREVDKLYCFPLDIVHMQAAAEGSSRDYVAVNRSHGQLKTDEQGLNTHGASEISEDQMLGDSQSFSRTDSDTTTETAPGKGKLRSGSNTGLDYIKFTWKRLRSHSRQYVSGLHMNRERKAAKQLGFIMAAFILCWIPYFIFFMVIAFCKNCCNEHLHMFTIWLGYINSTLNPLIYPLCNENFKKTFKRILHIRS

SMILES | Ki [1] [nM] | Ki [2] [nM] | Ki [3] [nM] | Ki [4] [nM] | other results
CC1(C(=O)O)CCN(C2CC[C@]3(Cc4ccccc4Cc4ccccc43)C2)C1 (some centres not stated) | 12.6 | 12.6 | 10 | 20 | –
O=C(O)C1=CCCN(C2CCC3(C2)C(=O)c2ccccc2Cc2ccccc23)C1 (configuration not stated) | 79.4 | > 2000 | – | > 2000 | –
O=C(O)[C@@H]1CCCN(C2CC[C@]3(Cc4ccccc4Cc4ccccc43)C2)C1 (some centres not stated) | 20 | 63.1 | 1260 | 31.6 | –
O=C(O)C1CCN(C2CCC3(C2)C(=O)c2cc(F)ccc2Sc2ccccc23)CC1 (configuration not stated) | 200 | 126 | > 2000 | > 2000 | –
O=C(O)CC1CCN(C2CC[C@]3(Cc4ccccc4Cc4ccccc43)C2)C1 (some centres not stated) | 31.6 | 20 | 1000 | 20 | –
CC1(C(=O)O)CCN(C2CCC3(Cc4ccccc4Cc4ccccc43)C2)CC1 (configuration not stated) | 50.1 | 39.8 | 3.16 | 15.8 | –
O=C(O)C1CCN(C2CCC3(Cc4ccccc4Oc4ccccc43)C2)CC1 (configuration not stated) | 79.4 | 316 | 1580 | – | –
O=C(O)[C@H]1[C@@H]2CN(C3CCC4(Cc5ccccc5Cc5ccccc54)C3)C[C@@H]21 (some centres not stated) | 39.8 | 631 | > 2000 | > 2000 | –
O=C(O)C1=CCCN(C2CCC3(Cc4ccccc4Oc4ccccc43)C2)C1 (configuration not stated) | 100 | 398 | > 2000 | > 2000 | –
O=C(O)C1CCN(C2CC[C@]3(Cc4ccccc4Cc4ccccc43)C2)C1 (some centres not stated) | 15.8 | 20 | 100 | 15.8 | –
O=C(O)C1(O)CCN(C2CCC3(Cc4ccccc4Cc4ccccc43)C2)CC1 (configuration not stated) | 50.1 | 100 | 251 | 126 | –
O=C(O)C1CN(C2CC[C@]3(Cc4ccccc4Cc4ccccc43)C2)CCN1 (some centres not stated) | 100 | 316 | 1260 | 200 | –
O=C(O)C1(F)CCN(C2CCC3(Cc4ccccc4Oc4ccccc43)C2)CC1 (configuration not stated) | 158 | 398 | > 2000 | > 2000 | –
O=C(O)CCNC1CC[C@]2(Cc3ccccc3Cc3ccccc32)C1 (some centres not stated) | 10 | 158 | > 2000 | 100 | IC50 [5]: 63100 nM
O=C(O)C1=CCN(C2CCC3(Cc4ccccc4Oc4ccccc43)C2)CC1 (configuration not stated) | 50.1 | 25.1 | > 2000 | 1000 | Ki [6]: 20 nM; Ki [7]: 105 nM; IC50 [8]: > 10000 nM; IC50 [9]: > 10000 nM; IC50 [10]: > 10000 nM; IC50 [11]: > 10000 nM; IC50 [12]: > 10000 nM; fraction unbound [13]: 0.027; fraction unbound [14]: 0.103; clearance [15]: 16 mL/min/kg; Vd [16]: 2.7 L/kg; half-life [17]: 3 h; bioavailability [18]: 37%; Kp [19]: 1.8
O=C(O)C1=CCCN(C2CC[C@]3(Cc4ccccc4Cc4ccccc43)C2)C1 (stereo in doubt; 48) | 20 | > 2000 | > 2000 | > 2000 | –
O=C(O)C=C1CN(C2CCC3(Cc4ccccc4Cc4ccccc43)C2)C1 (configuration not stated) | 200 | 50.1 | 251 | 251 | –
O=C(O)CC1CN(C2CCC3(Cc4ccccc4Cc4ccccc43)C2)C1 (configuration not stated) | 316 | 50.1 | 39.8 | > 2000 | –
O=C(O)C1(F)CCCN(C2CC[C@]3(Cc4ccccc4Cc4ccccc43)C2)C1 (some centres not stated) | 794 | 79.4 | > 2000 | 1580 | –
O=C(O)C1CCN(C2CCC3(C2)C(=O)c2cc(Cl)ccc2Oc2ccccc23)CC1 (configuration not stated) | 1000 | 398 | > 2000 | – | –
O=C(O)CCNC1CC[C@@]2(Cc3ccccc3Cc3ccccc32)C1 (some centres not stated) | 25.1 | 2000 | > 2000 | > 2000 | IC50 [5]: > 63100 nM
O=C(O)C1=CCCN(C2CCC3(Cc4cc(F)ccc4Cc4ccccc43)C2)C1 (configuration not stated) | 39.8 | > 759 | > 2000 | 316 | –
O=C(O)C1=CCCN(C2CC[C@@]3(Cc4ccccc4Cc4ccccc43)C2)C1 (some centres not stated) | 158 | 3980 | > 2000 | > 2000 | –
O=C(O)CC1CCN(C2CCC3(Cc4ccccc4Cc4ccccc43)C2)CC1 (configuration not stated) | 25.1 | 631 | 1000 | > 2510 | –
O=C(O)[C@@H]1CCCN(C2CCC3(Cc4ccccc4Oc4ccccc43)C2)C1 (some centres not stated) | 126 | 100 | > 2000 | – | –
O=C(O)C1=CCN(C2CCC3(Cc4ccccc4Cc4ccccc43)C2)CC1 (configuration not stated) | 39.8 | 79.4 | > 2000 | 200 | –
O=C(O)[C@@H]1CCCN(C2CCC3(C2)C(=O)c2cc(Cl)ccc2Oc2ccccc23)C1 (some centres not stated) | 200 | > 2000 | > 2000 | – | –
O=C(O)C1CN(C2CC[C@]3(Cc4ccccc4Cc4ccccc43)C2)CCO1 (some centres not stated) | 63.1 | 100 | > 2000 | 316 | –
O=C(O)C1=CCCN(C2CC[C@]3(Cc4ccccc4Cc4ccccc43)C2)C1 (single isomer, unassigned; stereoisomer 1) | 25.1 | 126 | – | 158 | Ki [6]: 8.71 nM; Ki [7]: 117 nM; IC50 [8]: > 10000 nM; IC50 [9]: > 10000 nM; IC50 [10]: > 10000 nM; IC50 [11]: > 10000 nM; IC50 [12]: > 10000 nM; fraction unbound [13]: 0.03; fraction unbound [14]: 0.024; clearance [15]: 2 mL/min/kg; Vd [16]: 0.4 L/kg; half-life [17]: 2.4 h; bioavailability [18]: 80%; Kp [19]: 0.1
CN1CCC(=C2c3ccccc3CC(=O)c3sccc32)CC1 [KETOTIFEN] | – | – | 31.6 | 200 | –
